Drawing on PubChem BioAssay AID652287 (Sanford-Burnham Center for Chemical Genomics, 2013), this text covers IC50 for 23 compounds.

“And” between values parts separate entries of the source, which are not always exact repeats. Equal entries are not always repeated. The source made the active and inactive calls.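 The calls were made as follows: active = compounds with IC50 of 20 µM or lower; inactive = the rest.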

A word on the IC50: it is the concentration that inhibits the measured activity by half.

Chain of Fatty acid synthase (Homo sapiens) (P49327 whole entry, looked up, the tested form may be a part): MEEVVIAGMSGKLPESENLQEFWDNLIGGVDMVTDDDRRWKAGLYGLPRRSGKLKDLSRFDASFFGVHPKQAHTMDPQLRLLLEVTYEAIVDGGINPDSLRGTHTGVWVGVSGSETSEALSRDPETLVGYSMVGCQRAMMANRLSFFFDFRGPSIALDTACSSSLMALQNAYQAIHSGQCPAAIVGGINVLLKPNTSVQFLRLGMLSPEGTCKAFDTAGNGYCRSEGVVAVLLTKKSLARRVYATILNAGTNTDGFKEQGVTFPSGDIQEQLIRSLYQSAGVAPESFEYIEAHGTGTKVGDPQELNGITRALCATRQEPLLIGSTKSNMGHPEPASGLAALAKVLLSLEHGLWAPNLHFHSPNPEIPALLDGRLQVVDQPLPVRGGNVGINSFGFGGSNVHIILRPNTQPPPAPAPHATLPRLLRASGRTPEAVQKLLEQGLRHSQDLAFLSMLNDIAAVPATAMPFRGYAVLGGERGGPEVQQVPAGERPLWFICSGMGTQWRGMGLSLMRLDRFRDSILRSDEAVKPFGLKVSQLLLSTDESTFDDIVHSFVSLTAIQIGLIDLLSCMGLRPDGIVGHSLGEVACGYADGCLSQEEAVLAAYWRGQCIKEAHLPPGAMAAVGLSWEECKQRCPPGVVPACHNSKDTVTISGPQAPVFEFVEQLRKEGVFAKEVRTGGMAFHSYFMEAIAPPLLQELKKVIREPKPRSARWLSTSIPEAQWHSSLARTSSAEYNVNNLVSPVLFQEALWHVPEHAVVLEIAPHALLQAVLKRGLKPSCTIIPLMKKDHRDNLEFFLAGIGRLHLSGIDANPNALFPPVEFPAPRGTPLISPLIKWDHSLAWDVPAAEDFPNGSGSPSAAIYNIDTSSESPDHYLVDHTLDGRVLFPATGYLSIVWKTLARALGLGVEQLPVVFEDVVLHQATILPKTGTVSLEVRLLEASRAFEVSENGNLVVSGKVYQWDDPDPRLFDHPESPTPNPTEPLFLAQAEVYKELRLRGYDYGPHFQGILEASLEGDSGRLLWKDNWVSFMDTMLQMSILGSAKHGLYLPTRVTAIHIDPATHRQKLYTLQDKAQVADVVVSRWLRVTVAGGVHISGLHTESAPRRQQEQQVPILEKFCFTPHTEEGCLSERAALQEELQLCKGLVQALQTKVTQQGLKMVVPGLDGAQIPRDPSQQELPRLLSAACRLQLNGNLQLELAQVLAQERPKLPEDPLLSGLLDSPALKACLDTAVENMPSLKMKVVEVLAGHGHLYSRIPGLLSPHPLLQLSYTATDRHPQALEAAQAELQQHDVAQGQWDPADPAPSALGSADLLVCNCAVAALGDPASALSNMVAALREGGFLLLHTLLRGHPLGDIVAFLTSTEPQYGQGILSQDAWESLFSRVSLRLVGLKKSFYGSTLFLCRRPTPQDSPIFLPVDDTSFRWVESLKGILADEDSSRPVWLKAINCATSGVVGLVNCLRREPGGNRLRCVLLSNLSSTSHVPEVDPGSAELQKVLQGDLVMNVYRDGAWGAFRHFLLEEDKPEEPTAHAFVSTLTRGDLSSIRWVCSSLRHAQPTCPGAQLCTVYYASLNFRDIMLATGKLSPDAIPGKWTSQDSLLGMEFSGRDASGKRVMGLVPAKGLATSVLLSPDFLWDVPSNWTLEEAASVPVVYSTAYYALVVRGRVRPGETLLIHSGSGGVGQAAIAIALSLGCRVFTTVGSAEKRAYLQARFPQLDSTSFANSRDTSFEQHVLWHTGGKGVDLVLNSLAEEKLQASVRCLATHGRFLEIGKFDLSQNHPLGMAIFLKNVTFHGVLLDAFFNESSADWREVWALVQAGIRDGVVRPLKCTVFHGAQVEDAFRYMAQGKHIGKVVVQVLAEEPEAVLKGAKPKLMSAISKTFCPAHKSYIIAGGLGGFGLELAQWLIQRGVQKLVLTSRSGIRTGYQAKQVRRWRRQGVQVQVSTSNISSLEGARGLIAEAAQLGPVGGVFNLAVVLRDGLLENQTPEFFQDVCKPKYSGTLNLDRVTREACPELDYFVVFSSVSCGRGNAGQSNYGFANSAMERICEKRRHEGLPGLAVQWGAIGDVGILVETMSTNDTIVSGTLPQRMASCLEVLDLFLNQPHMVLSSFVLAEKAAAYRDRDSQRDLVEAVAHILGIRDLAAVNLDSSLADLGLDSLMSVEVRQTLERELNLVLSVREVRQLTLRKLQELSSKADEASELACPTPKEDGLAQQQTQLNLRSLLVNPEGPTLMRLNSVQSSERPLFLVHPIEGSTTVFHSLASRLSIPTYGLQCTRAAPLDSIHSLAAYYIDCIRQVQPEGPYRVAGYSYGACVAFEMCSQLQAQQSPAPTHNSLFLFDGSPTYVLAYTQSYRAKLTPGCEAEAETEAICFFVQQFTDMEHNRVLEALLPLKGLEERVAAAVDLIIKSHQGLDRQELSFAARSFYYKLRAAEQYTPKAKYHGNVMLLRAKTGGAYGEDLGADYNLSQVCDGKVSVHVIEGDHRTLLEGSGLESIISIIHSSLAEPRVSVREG

The target of the test is Fatty acid synthase (Homo sapiens) (UniProt P49327). Nature of the test: FAS thioesterase domain inhibitors, SAR follow-up, biochemical, endpoint fluorescence, OMFH substrate, round 2, powder samples (AID 652287). The settings on record: recombinant FAS-TE, OMFH fluorogenic substrate. The gist of the method: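 Read-out basis: Fluorescence of released enzymatic product, across compound doses | System: FAS-TE enzyme | Amount: 0.9 µM FAS-TE enzyme, final | Times: Enzyme reaction 60 min at room temperature | Doses: Dose-response series, 5.5% DMSO final | Detection: Fluorescence endpoint, Ex 480 nm, Em 540 nm | Reagent: OMFH fluorogenic substrate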
Consider `CCCCCCC(=O)Nc1nc(-c2ccc(S(=O)(=O)N3CCC(C)CC3)cc2)cs1`, for which the IC50 was 4470 nM.
For the compound `CCC(CC)C(=O)Nc1nc(-c2ccc(S(=O)(=O)N3CCC(C)CC3)cc2)cs1`, the half-inhibitory concentration (IC50) was 1830 nM.
On to `CCCCCC(=O)Nc1nc(-c2ccc(S(=O)(=O)N(CC)CC)cc2)cs1`, for which the IC50 was 196 nM.
In the case of `CC(C)CC(=O)Nc1nc(-c2ccc(S(=O)(=O)N3CCC(C)CC3)cc2)cs1`, the IC50 entry is “inactive”.
For `CC(C)CC(=O)Nc1nc(-c2ccc(S(=O)(=O)N3CCCC3)cc2)cs1`, the IC50 was 1640 nM.
Regarding `CC1CCN(S(=O)(=O)c2ccc(-c3csc(NC(=O)C(C)C)n3)cc2)CC1`, the IC50 is 511 nM.
As for `CCCCCC(=O)Nc1nc(-c2ccc(S(=O)(=O)N3CCC(C)CC3)cc2)cs1`, the IC50 was 745 nM.
The figure for `CCC(C)C(=O)Nc1nc(-c2ccc(S(=O)(=O)N3CCCCC3C)cc2)cs1` (stereo not drawn) is 285 nM.
The figure for `CCC(CC)C(=O)Nc1nc(-c2ccc(S(=O)(=O)N(CC)CC)cc2)cs1` is 328 nM; for `CCCCCCC(=O)Nc1nc(-c2ccc(S(=O)(=O)N3CCCCC3C)cc2)cs1` (stereo not drawn) it is 4320 nM; for `CCC(CC)C(=O)Nc1nc(-c2ccc(S(=O)(=O)N3CCCC3)cc2)cs1` it is 257 nM.
As for `CCCCCC(=O)Nc1nc(-c2ccc(S(=O)(=O)N3CCCC3)cc2)cs1`, the figure is 141 nM; as for `CCCCCC(=O)Nc1nc(-c2ccc(S(=O)(=O)N3CCCCC3C)cc2)cs1` (stereo not drawn), 580 nM.
In the case of `CCCCCCC(=O)Nc1nc(-c2ccc(S(=O)(=O)N3CCCC3)cc2)cs1`, the IC50 was 846 nM.
As for `CCCCCCCCCCC[C@H](C[C@@H]1OC(=O)[C@H]1CCCCCC)OC(=O)[C@@H](NC=O)C(C)C`, the figure is 107 nM.
As for `CN(Cc1ccc(C(C)(C)C)cc1)C(=O)Cc1ccc(S(=O)(=O)N2CCOCC2)s1`, the figure is 343 nM; as for `CCCCC(=O)Nc1nc(-c2ccc(S(=O)(=O)N3CCOCC3)cc2)cs1`, 204 nM; as for `CCCCCCC(=O)Nc1nc(-c2ccc(S(=O)(=O)N(CC)CC)cc2)cs1`, 1390 nM.
Consider `Cn1c(SCC(=O)Nc2ncc(C(F)(F)F)cc2Cl)nnc1-c1ccc(Cl)cc1`, for which the IC50 is 686 nM.
As for `CCC(C)C(=O)Nc1nc(-c2ccc(S(=O)(=O)N3CCC(C)CC3)cc2)cs1` (stereo not drawn), the figure is 409 nM; as for `CCC(C)C(=O)Nc1nc(-c2ccc(S(=O)(=O)N3CCCC3)cc2)cs1` (stereo not drawn), 145 nM.
`CCCCC(=O)Nc1nc(-c2ccc(S(=O)(=O)N3CCCCC3C)cc2)cs1` (stereo not drawn): the IC50 was 382 nM.
As for `CCC(C)C(=O)Nc1nc(-c2ccc(S(=O)(=O)N(CC)CC)cc2)cs1` (stereo not drawn), the half-inhibitory concentration (IC50) is 1130 nM and 154 nM.
